Tb MetRS inh: T. brucei MetRS inhibitors, primary screen, biochemical, luminescence; methionyl-tRNA synthetase (Trypanosoma brucei brucei); purified T. brucei MetRS, ATP depletion, Kinase-Glo luminescence; inhibition, % at 11.9 µM; 360,000 compounds, 0.4% hits; AID 624268, 2012;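 active = inhibition above a per-plate cutoff of the control wells' mean inhibition plus 3 SD, cut at about 5.5% in these data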
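Test system: purified T. brucei MetRS enzyme. Also added: ATP, methionine and E. coli bulk tRNA substrates. Compound: 11.9 µM single point. Schedule: 15 min enzyme-compound preincubation, 2 h reaction, 10 min detection, 25 °C. Signal: luciferase luminescence of residual ATP, Kinase-Glo. Evaluation: percent inhibition versus plate control medians. Controls: DMSO wells, low control.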
PLC-beta3 inh: human PLC-beta3 inhibitors, primary screen, biochemical, fluorescence. 1-phosphatidylinositol 4,5-bisphosphate phosphodiesterase beta-3 (Homo sapiens), Q01970. Purified PLC-beta3, fluorogenic substrate. inhibition, % at 12.2 µM. 370,000 compounds, 0.18% hits. AID 720704, 2013; in the data active = inhibition above about 11%
ADAM10 inh: human ADAM10 inhibitors, primary screen, biochemical, QFRET, HTS | 370,000 compounds, 0.62% hits | Disintegrin and metalloproteinase domain-containing protein 10 (Homo sapiens), O14672 | inhibition, % at 7 µM | AID 720582, 2013 | recombinant ADAM10, EDANS/DABCYL FRET peptide cleavage, 3 h;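 active = inhibition above a per-campaign cutoff equal to the mean of compounds falling between control-based bounds plus 3 SD, cut at about 20% in these data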
Target sequence (O14672 214-748 limits assumed): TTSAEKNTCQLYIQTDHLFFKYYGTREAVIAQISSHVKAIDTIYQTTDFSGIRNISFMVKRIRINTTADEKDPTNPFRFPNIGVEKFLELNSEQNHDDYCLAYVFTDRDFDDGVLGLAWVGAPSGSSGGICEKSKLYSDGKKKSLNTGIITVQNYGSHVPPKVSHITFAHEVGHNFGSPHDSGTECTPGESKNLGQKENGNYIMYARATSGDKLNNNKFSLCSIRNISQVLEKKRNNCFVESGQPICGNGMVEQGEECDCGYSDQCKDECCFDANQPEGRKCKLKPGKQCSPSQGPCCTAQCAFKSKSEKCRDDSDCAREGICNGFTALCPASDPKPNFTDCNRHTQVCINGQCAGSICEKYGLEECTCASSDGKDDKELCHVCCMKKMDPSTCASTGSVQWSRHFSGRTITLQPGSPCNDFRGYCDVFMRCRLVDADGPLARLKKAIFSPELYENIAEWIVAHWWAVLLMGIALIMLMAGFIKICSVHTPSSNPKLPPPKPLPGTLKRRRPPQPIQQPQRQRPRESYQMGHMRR
ADAM17 inh: ADAM17 inhibitors, primary screen, biochemical, QFRET. recombinant ADAM17, EDANS/DABCYL FRET peptide cleavage. inhibition, % at 6.95 µM. 370,000 compounds, 0.83% hits. AID 720648, 2013;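 active = inhibition above the mean of compounds lying between control limits plus 3 SD, set per campaign, cut at about 8.5% in these data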
PLC-gamma1 inh: PLC-gamma1 enzyme inhibitors, primary screen, biochemical, fluorescence, purified enzyme | 1-phosphatidylinositol 4,5-bisphosphate phosphodiesterase gamma-1 (Homo sapiens), P19174 | fluorogenic substrate | inhibition, % at 12.2 µM | 370,000 compounds, 0.84% hits | AID 720700, 2013; in the data active = inhibition above about 9.5%
ADAM10 ctr: ADAM10 inhibitors, counter-screen for ADAM17 exosite inhibitor project, biochemical, FRET, human ADAM10 | shares compounds with ADAM17 inh | recombinant ADAM10, EDANS/DABCYL FRET peptide cleavage, 3 h | inhibition, % at 6.95 µM | 2,900 compounds, 47% hits | AID 743256, 2014;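 active = mean inhibition over the triplicate runs exceeds the activity threshold set in the earlier primary screen, cut at about 20% in these data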
ADAM17 confirm: ADAM17 inhibitors, hit retest, confirmation, biochemical, QFRET peptide cleavage; 2,900 compounds, 65% hits; inhibition, % at 6.95 µM; shares compounds with ADAM17 inh; recombinant ADAM17, EDANS/DABCYL QFRET peptide cleavage;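 active = mean inhibition across replicates above the hit cutoff set in the primary screen, cut at about 8.5% in these data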
Each line names hits and unclear results; the compound was inactive in the other large screens (follow-up assays come after a bar, where shown). Most compounds without a hit are left out; they make up all but 2.3% or so of the library.

COc1c(C(CC(C)C)OC(C)=O)ccc2c1C(=O)OCc1cc(C)cc(O)c1O2 (stereo unspecified)	ADAM17 inh 11.8 | ADAM10 ctr 26.8 | ADAM17 confirm 15.8
CC(C)(C)c1ccc(OCCC(=O)OCC(=O)NC(=O)NC2CCCC2)cc1	ADAM17 inh 17 | ADAM10 ctr 28 | ADAM17 confirm 13
Cc1ccc(NC(=O)COC(=O)Cc2c[nH]c3ccccc23)cc1C	ADAM17 inh 14.0 | ADAM10 ctr inactive | ADAM17 confirm inactive
O=C(O)c1ccccc1-c1noc(-c2ccccc2F)n1	none (no result: Tb MetRS inh)
C[C@H](CO)N1C[C@H](C)[C@@H](CN(C)C(=O)Nc2ccc(C(F)(F)F)cc2)Oc2ccc(NC(=O)Cc3ccccc3)cc2C1=O	ADAM17 inh 16.2 | ADAM10 ctr inactive | ADAM17 confirm 9.6
Cc1onc(-c2ccccc2)c1CNC(=O)Nc1ccc(C(F)(F)F)cc1	ADAM17 inh 9.1 | ADAM10 ctr 27 | ADAM17 confirm 16
Cc1ccc(SCC(=O)OCC(=O)N(CCC#N)c2ccccc2)cc1	none
NC(=O)[C@H]1CC2(CC(c3cccc(NC(=O)COc4ccc(Cl)cc4)c3)=NO2)CN1C(=O)CC(c1ccccc1)c1ccccc1 (stereo partly specified)	ADAM10 inh 35, ADAM17 inh 18 | ADAM10 ctr 37 | ADAM17 confirm 21
O=C(c1ccc(S(=O)(=O)c2cccc(Cl)c2)c([N+](=O)[O-])c1)N1CCN(Cc2ccccc2)CC1	ADAM17 inh 10 | ADAM10 ctr 25 | ADAM17 confirm 17
Cc1cccc(C)c1NC(=O)COC(=O)CCc1ccc(S(=O)(=O)N2CCCCC2)cc1	none
COc1ccc(C)cc1N1CC(C(=O)Nc2ccccc2C(=O)NC2CC2)CC1=O (stereo unspecified)	none
CCOC(=O)[C@]12CCCCC/C=C\1N(Cc1ccc(OC)cc1)C(=O)[C@H]2CC(=O)NCC1CCCCC1	ADAM17 inh 12.7 (no result: Tb MetRS inh) | ADAM10 ctr inactive | ADAM17 confirm inactive
C=CCNC(=O)CN1CCC(c2nc3ccccc3[nH]2)CC1	none
CCOC(=O)c1c(C)nc(C)c(C(=O)OCC)c1-c1ccccc1	none (no result: PLC-beta3 inh, ADAM10 inh, ADAM17 inh, PLC-gamma1 inh)
COc1ccc(C(=O)CSc2nnc(-c3cccs3)o2)cc1OC	none (no result: Tb MetRS inh)
CC1=C(C(=O)Nc2ccccc2)C(c2cccc([N+](=O)[O-])c2)Nc2nc3ccccc3n21 (stereo unspecified)	ADAM17 inh 8.8 | ADAM10 ctr inactive | ADAM17 confirm inactive
CC(C)(C)c1cc(C(=O)NN)n(Cc2ccc(F)cc2)n1	none
O=S(=O)(Nc1cccc2cccnc12)c1ccccc1	none
COc1ccc(CCNC(=O)CSc2nc(N)c(C#N)c(-c3cccs3)c2C#N)cc1OC	ADAM17 inh 8.9 | ADAM10 ctr inactive | ADAM17 confirm inactive
C/C(=N\NC(=S)NCc1ccccc1)c1ccc2ccccc2c1OC(F)F	ADAM17 inh 12 | ADAM10 ctr inactive | ADAM17 confirm inactive
Cc1cccc(C)c1N=Nc1c(C)cc(O)cc1C	ADAM17 inh 9.9 | ADAM10 ctr 45 | ADAM17 confirm 20
CCN(CC(=O)Nc1ccccc1C(F)(F)F)C(=O)CN1C(=O)NC2(CCCCC2)C1=O	none
Cc1ccc(C(=O)N2CCC[C@@H]2C(=O)N2CCC[C@@H]2C(=O)NCc2ccccc2)cc1	none (no result: Tb MetRS inh)
O=P(c1ccccc1)(c1ccccc1)c1ccccc1C(Br)Br	none
